The values below come from ChEMBL document CHEMBL1154674, “Synthesis and evaluation of three 18F-labeled aminophenylbenzothiazoles as amyloid imaging agents” (J Med Chem, 2009).

Structures are written as SMILES.

Type in all cases: ADME, organism-based, Macaca mulatta
Series [1] can be described thus: Drug level in normal rhesus monkey white matter assessed as standard uptake value at 81.2 MBq, iv after 0.5 mins by microPET. The note with it: in vivo.
Series [2] is described as follows: Drug level in normal rhesus monkey white matter assessed as standard uptake value at 81.2 MBq, iv after 47.5 mins by microPET. Conditions: in vivo.
Series [3] in a line: Drug level in normal rhesus monkey cerebellum assessed as standard uptake value at 81.2 MBq, iv after 65 mins by microPET. The note with it: in vivo. The essentials: (§1)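 One normal rhesus monkey, each tracer given iv via the vena saphena (81.2, 96.3 or 109.4 MBq), with 1 day between tracer injections. Dynamic brain μPET over 180 min used frames of 5 × 60 s, 5 × 120 s, 9 × 300 s and 12 × 600 s. Images were reconstructed by filtered back projection with a RAMP filter. Regional time-activity curves were expressed as SUV.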

Series [4] in a line: Drug level in normal rhesus monkey pons assessed as standard uptake value at 81.2 MBq, iv after 6 mins by microPET. The note with it: in vivo, 0.1 h.
Series [5] in a line: Drug level in normal rhesus monkey white matter assessed as standard uptake value at 81.2 MBq, iv after 2.5 mins by microPET. Conditions: in vivo.
Series [6] in a line: Drug level in normal rhesus monkey white matter assessed as standard uptake value at 81.2 MBq, iv after 75 mins by microPET. The note with it: in vivo, 1.25 h.
Series [7] can be described thus: Drug level in normal rhesus monkey white matter assessed as standard uptake value at 81.2 MBq, iv after 57.5 mins by microPET. Conditions: in vivo.
Series [8] can be described thus: Drug level in normal rhesus monkey pons assessed as standard uptake value at 81.2 MBq, iv after 165 mins by microPET. The note with it: in vivo, 2.75 h.
Series [9] is described as follows: Drug level in normal rhesus monkey frontal cortex assessed as standard uptake value at 81.2 MBq, iv after 27.5 mins by microPET. Conditions: in vivo.
Series [10] can be described thus: Drug level in normal rhesus monkey parietal cortex assessed as standard uptake value at 96.3 MBq, iv after 1.5 mins by microPET. The note with it: in vivo, 0.025 h.
Series [11] can be described thus: Drug level in normal rhesus monkey parietal cortex assessed as standard uptake value at 96.3 MBq, iv after 47.5 mins by microPET. Conditions: in vivo.
The nature of series [12]: Drug level in normal rhesus monkey frontal cortex assessed as standard uptake value at 96.3 MBq, iv after 10 mins by microPET. Conditions: in vivo.
Series [13] can be described thus: Drug level in normal rhesus monkey white matter assessed as standard uptake value at 96.3 MBq, iv after 2.5 mins by microPET. Conditions: in vivo.
Series [14] can be described thus: Drug level in normal rhesus monkey pons assessed as standard uptake value at 96.3 MBq, iv after 1.5 mins by microPET. The note with it: in vivo, 0.025 h.
Series [15] in a line: Drug level in normal rhesus monkey white matter assessed as standard uptake value at 96.3 MBq, iv after 75 mins by microPET. The note with it: in vivo, 1.25 h.
Series [16] in a line: Drug level in normal rhesus monkey pons assessed as standard uptake value at 96.3 MBq, iv after 42.5 mins by microPET. The note with it: in vivo.
A short description of series [17]: Drug level in normal rhesus monkey thalamus assessed as standard uptake value at 96.3 MBq, iv after 1.5 mins by microPET. The note with it: in vivo, 0.025 h.
The nature of series [18]: Drug level in normal rhesus monkey pons assessed as standard uptake value at 96.3 MBq, iv after 32.5 mins by microPET. Conditions: in vivo.
Series [19] can be described thus: Drug level in normal rhesus monkey cerebellum assessed as standard uptake value at 96.3 MBq, iv after 135 mins by microPET. Conditions: in vivo, 2.25 h. The essentials:
as §1

Series [20] can be described thus: Drug level in normal rhesus monkey cerebellum assessed as standard uptake value at 109.4 MBq, iv after 15.5 mins by microPET. The note with it: in vivo.
Series [21] in a line: Drug level in normal rhesus monkey white matter assessed as standard uptake value at 109.4 MBq, iv after 75 mins by microPET. The note with it: in vivo, 1.25 h.
Series [22] in a line: Drug level in normal rhesus monkey white matter assessed as standard uptake value at 109.4 MBq, iv after 111 mins by microPET. The note with it: in vivo.
Series [23] is described as follows: Drug level in normal rhesus monkey cerebellum assessed as standard uptake value at 109.4 MBq, iv after 81 mins by microPET. The note with it: in vivo, 1.35 h.
A short description of series [24]: Drug level in normal rhesus monkey white matter assessed as standard uptake value at 109.4 MBq, iv after 1.5 mins by microPET. The note with it: in vivo, 0.025 h.
The nature of series [25]: Drug level in normal rhesus monkey pons assessed as standard uptake value at 109.4 MBq, iv after 6.5 mins by microPET. The note with it: in vivo.
Series [26] is described as follows: Drug level in normal rhesus monkey white matter assessed as standard uptake value at 109.4 MBq, iv after 9.5 mins by microPET. The note with it: in vivo.
Series [27] in a line: Drug level in normal rhesus monkey white matter assessed as standard uptake value at 109.4 MBq, iv after 32.5 mins by microPET. Conditions: in vivo.
A short description of series [28]: Drug level in normal rhesus monkey thalamus assessed as standard uptake value at 152.9 MBq, iv after 75 mins by microPET. The note with it: in vivo, 1.25 h.
Series [29] in a line: Drug level in normal rhesus monkey cerebellum assessed as standard uptake value at 152.9 MBq, iv after 47.5 mins by microPET. The note with it: in vivo. An outline of the steps:
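One normal rhesus monkey received each tracer via the vena saphena, with 1 day between injections. Dynamic μPET ran 180 min for 18F tracers (5×60 s, 5×120 s, 9×300 s, 12×600 s) and 90 min for the 11C tracer (5×60 s, 5×120 s, 9×300 s, 3×600 s). Filtered back-projection reconstruction (RAMP filter) was used. Time-activity curves were drawn to give regional SUV.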

Series [30] is described as follows: Drug level in normal rhesus monkey pons assessed as standard uptake value at 152.9 MBq, iv after 75 mins by microPET. The note with it: in vivo, 1.25 h.
Series [31] can be described thus: Drug level in normal rhesus monkey thalamus assessed as standard uptake value at 152.9 MBq, iv after 85 mins by microPET. Conditions: in vivo.
The nature of series [32]: Drug level in normal rhesus monkey pons assessed as standard uptake value at 152.9 MBq, iv after 42.5 mins by microPET. The note with it: in vivo.
The nature of series [33]: Drug level in normal rhesus monkey frontal cortex assessed as standard uptake value at 152.9 MBq, iv after 22.5 mins by microPET. Conditions: in vivo, 0.375 h. The essentials: (§2)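 Single normal rhesus monkey; tracer given iv via the vena saphena, 1 day apart from the other tracer injections. Dynamic μPET ran 90 min (5×60 s, 5×120 s, 9×300 s, 3×600 s). Images were reconstructed by filtered back projection with a RAMP filter. Regional time-activity curves were expressed as SUV.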

The nature of series [34]: Drug level in normal rhesus monkey frontal cortex assessed as standard uptake value at 152.9 MBq, iv after 1.5 mins by microPET. Conditions: in vivo, 0.025 h. An outline of the steps: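 One normal rhesus monkey, tracer given iv via the vena saphena (152.9 MBq), with at least 1 day between tracer injections. Dynamic brain μPET over 90 min used frames of 5 × 60 s, 5 × 120 s, 9 × 300 s and 3 × 600 s. Images were reconstructed by filtered back projection with a RAMP filter. Regional time-activity curves were expressed as SUV.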

A short description of series [35]: Drug level in normal rhesus monkey frontal cortex assessed as standard uptake value at 152.9 MBq, iv after 12 mins by microPET. The note with it: in vivo, 0.2 h. An outline of the steps:
as §2

Series [36] is described as follows: Drug level in normal rhesus monkey white matter assessed as standard uptake value at 152.9 MBq, iv after 75 mins by microPET. The note with it: in vivo, 1.25 h.

`CNc1ccc2nc(-c3ccc([18F])cc3)sc2c1`: the SUV in series [1] was 0.621; in [2] it was 3.674; in series [3] it was 1.88; in series [4] it was 4.164; in series [5] it was 2.607; in [6], 3.823. Moreover, the SUV in series [7] was determined as 3.796; in series [8], 4.946; in series [9], 5.784.

For `CN(C)c1ccc2nc(-c3ccc([18F])cc3)sc2c1`, the SUV in series [10] is recorded as 1.7; in series [11], 1.72; in [12] it was 2.13; in series [13] it was 0.94; in [14], 0.8; in series [15] it was 1.5. Moreover, the SUV in [16] stood at 1.7; in [17] it was 1.55; in [18], 1.67; in series [19], 0.94.

For the molecule `Nc1ccc2nc(-c3ccc([18F])cc3)sc2c1`, the SUV is on record as 4.94 in [20]; 3.63 in series [21]; 3.82 in series [22]; 2.87 in [23]; 1.98 in series [24]; 4.08 in series [25]. The SUV in [26] is on record as 2.99; in [27], 3.36.

For the molecule `[11CH3]Nc1ccc(-c2nc3ccc(O)cc3s2)cc1` [PITTSBURGH COMPOUND B], the SUV in series [28] turned out to be 0.731; in [29], 0.866; in series [30], 0.834; in [31], 0.672; in series [32], 1.179; in series [33] it was 1.373. Also, the SUV in series [34] turned out to be 0.478; in [35], 2.027; in [36], 0.828.
